Source: PubChem (Sanford-Burnham Center for Chemical Genomics)
Scp-1 inhibitor: blocks human Scp-1 phosphatase activity; Q9GZU7; Recombinant Scp1, phosphopeptide, malachite green phosphate absorbance; inhibition, % at 20 µM; 340,000 compounds, 0.88% hits; AID 493091;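 active means inhibition above about 50% at 20 µM, limit read from the data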;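 further: plate controls were DMSO wells with enzyme for no effect and wells lacking enzyme for full effect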
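System: SCP-1 catalytic domain; Reagent: Phospho 17-mer peptide substrate; Doses: one concentration, 20 µM, with 1.0% DMSO; Incubation: 45 min room-temperature reaction, 5 min colour, 30 min stabiliser; Signal: Phosphate-binding colour reagent, absorbance read at 630 nm.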
DNMT1 inh: blocks human DNA methyltransferase DNMT1 | P26358 | DNMT1 molecular beacon, Hinp1I cleavage, fluorescence | inhibition (reported as % activation of signal), % at 10 µM | 360,000 compounds, 0.83% hits | AID 588458; in the data active means inhibition above about 50%
STEP block: STEP (human) phosphatase inhibition | 360,000 compounds, 0.25% hits | recombinant STEP, OMFP fluorogenic substrate, fluorescence | inhibition, % at 20 µM;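 active means inhibition at 20 µM, scaled per plate between control wells, above about 37%, limit read from the data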;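 further: 0% = DMSO with enzyme and substrate and 100% = substrate only without enzyme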
Target sequence (P54829 whole entry, looked up): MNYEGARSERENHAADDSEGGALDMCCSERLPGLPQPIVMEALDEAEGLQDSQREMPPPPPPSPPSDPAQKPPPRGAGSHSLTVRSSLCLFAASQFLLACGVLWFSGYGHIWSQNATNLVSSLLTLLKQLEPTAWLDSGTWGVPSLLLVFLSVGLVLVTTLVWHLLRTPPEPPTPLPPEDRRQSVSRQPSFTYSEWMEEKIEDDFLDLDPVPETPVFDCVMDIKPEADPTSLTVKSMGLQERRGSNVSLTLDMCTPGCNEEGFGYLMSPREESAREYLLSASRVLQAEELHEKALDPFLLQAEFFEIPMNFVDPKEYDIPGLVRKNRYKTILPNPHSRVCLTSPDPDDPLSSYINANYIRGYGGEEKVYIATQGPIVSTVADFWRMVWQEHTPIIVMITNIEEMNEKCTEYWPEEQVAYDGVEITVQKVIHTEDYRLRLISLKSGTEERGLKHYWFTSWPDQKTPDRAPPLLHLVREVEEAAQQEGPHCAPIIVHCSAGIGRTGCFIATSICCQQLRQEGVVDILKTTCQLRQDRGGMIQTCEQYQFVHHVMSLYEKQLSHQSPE
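Material: STEP (striatal-enriched tyrosine phosphatase) enzyme, cell-free | Medium: 50 mM Bis-Tris pH 6.0 with 2.5 mM DTT and 0.005% Tween 20 | Read-out: Percent inhibition scaled to no-enzyme and uninhibited-enzyme controls, plate-pattern corrected | Signal: Fluorescence read at 480 nm ex / 540 nm em | Times: 20 min reaction, room temperature, in the dark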
SUMO1-SIM PPI: SUMO1-SIM interaction modulation. 360,000 compounds, 0.33% hits. SUMO1 binding to a labelled peptide, TR-FRET, 1 h. inhibition, % at 20 µM; in the data active means inhibition above about 37%
LMPTP inh: LMPTP (human) inhibition; inhibition, % at 20 µM; P24666; AID 651560; 360,000 compounds, 0.22% hits; recombinant LMPTP-A, OMFP fluorogenic substrate, fluorescence intensity;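 active means compounds that cut the enzyme signal by at least half of the control window in the single-dose screen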;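 further: plate controls were DMSO wells with enzyme plus substrate for no effect and substrate without enzyme for full effect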
Target sequence (P24666 whole entry, looked up): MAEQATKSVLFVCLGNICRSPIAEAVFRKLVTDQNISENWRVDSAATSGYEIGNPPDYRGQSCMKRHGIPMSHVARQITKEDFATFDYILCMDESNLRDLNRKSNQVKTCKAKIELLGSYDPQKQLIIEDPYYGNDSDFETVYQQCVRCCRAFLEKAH
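Test system: LMPTP-A, protein tyrosine phosphatase of low molecular weight; Input: 0.625 nM enzyme; Incubation: 50 min dark incubation at room temperature; Signal: endpoint fluorescence intensity from OMFP dephosphorylation; Read-out basis: % inhibition versus control wells.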
Scp1 confirm: Scp-1 (human) inhibition, single-dose confirmed. 2,500 compounds, 61% hits. recombinant SCP-1 catalytic domain, phosphate release, malachite green absorbance. shares compounds with Scp-1 inhibitor. inhibition, % at 20 µM;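 further: plate controls were DMSO with enzyme for no effect and buffer wells lacking enzyme for full effect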
Scp-1 MG ctr: counter-screen for Scp-1 inhibitors: colorimetric interference | shares compounds with Scp-1 inhibitor | 2,500 tested, under 10 active | Colorimetric interference counterscreen, malachite green absorbance 630 nm | apparent inhibition (interference), % at 20 µM;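 further: compounds added after enzyme reaction finished so only phosphate colour detection is probed; plate controls were DMSO wells with completed Scp-1 reaction for no effect and substrate wells lacking enzyme for full effect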
Scp1 DSF: validation of human Scp-1 inhibitors by thermal shift binding; shares compounds with Scp-1 inhibitor; Recombinant SCP1, Sypro Orange thermal shift Tm; thermal shift relative to vanadate control, % at 40 µM; 1,500 compounds, 25% hits;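 active means substances whose mean melting-temperature shift, as a percentage of the reference inhibitor's shift, reaches about 5.3%, limit read from the data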;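 further: 0% = Tm of DMSO wells and 100% = Tm with sodium orthovanadate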
Beacon interf DR: shows spectral interference in the DNMT1 beacon assay; 200 tested, under 10 active; shares compounds with DNMT1 inh; AID 602382; molecular beacon fluorescence, spectral interference counter-screen; IC50, µM; call rule not given here
DNMT1 confirm: confirmation of human DNMT1 inhibitors | shares compounds with DNMT1 inh | DNMT1 molecular beacon HinP1I cleavage, fluorescence | inhibition, % at 10 µM | 2,300 compounds, 8% hits | AID 602385;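 active means average inhibition of at least 30% in the single-concentration confirmation test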
Beacon interf: shows spectral interference in the DNMT1 beacon assay | shares compounds with DNMT1 inh | DNMT1 molecular beacon spectral interference counterscreen, fluorescence 485/520 | activation (fluorescence interference), % at 10 µM | 2,300 compounds, 1% hits;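 active means activation of at least 30% at 10 µM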;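 further: DNMT1 catalytic domain with a HinP1I cleavage step and a FAM/dabcyl DNA beacon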
STEP conf: STEP (human) phosphatase inhibition, single concentration confirmation; shares compounds with STEP block; recombinant STEP, OMFP fluorogenic substrate, fluorescence; inhibition, % at 20 µM; 520 compounds, 32% hits; call rule not given here;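 further: 0% = enzyme with substrate plus DMSO and 100% = substrate without enzyme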
Numbers without * were called inactive; · = no result shown. Sampled rows, rich in hits. Any-hit rate of the full collection: about 1.7%.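 How the source made its calls, unless noted: active means inhibition of at least 30% at 20 µM; inactive means the rest.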

SMILES | Scp-1 inhibitor | DNMT1 inh | STEP block | SUMO1-SIM PPI | LMPTP inh | Scp1 confirm | Scp-1 MG ctr | Scp1 DSF | DNMT1 confirm | Beacon interf | others
CCCCCn1c(N)c(-c2nc3ccccc3o2)c2c([N+](=O)[O-])nn(C)c(=O)c21 | 98.7* | 91.9* | 96.8* | 3.9 | 83.4* | 72.7* | 0.9 | 5.4* | 0.1 | 0.1 | STEP conf=40.4*
O=C(NCCCN1C(=O)c2ccccc2C1=O)OCc1ccccc1 | 2.6 | 5.1 | -1.4 | -6.7 | 0.2 | · | · | · | · | ·
CCc1ccc(N2CC(C(=O)N3CCN(c4ccc([N+](=O)[O-])cc4)CC3)CC2=O)cc1 (stereo unspecified) | · | 9.9 | -2.5 | -5.6 | -2.4 | · | · | · | · | ·
CCOc1cc(/C=N/N=C2/NC(=O)C(CC(=O)O)S2)ccc1OCc1ccc(Cl)cc1Cl (stereo unspecified) | 74.7* | 8.0 | 63.6* | 11.5 | 84.2* | 65.1* | -15.6 | -2.0 | · | · | STEP conf=12.9*
COc1ccc(Cn2c(-c3ccco3)nc3c(c(=O)c4ccccc4n3C)c2=O)cc1 | 90.8* | 15.9 | 79.8* | 45.0* | 69.1* | 17.4 | 7.8 | · | · | · | STEP conf=3.8
Cc1nc(CC(=O)NNS(=O)(=O)c2cccc(Cl)c2Cl)cs1 | 9.7 | -5.4 | -2.9 | 16.1 | -0.4 | · | · | · | · | ·
O=C(O)c1ccc(/C=N/NC(=O)c2cc(-c3ccc4c5c(cccc35)CC4)n[nH]2)cc1 | 76.3* | 1.2 | 52.4* | 14.8 | 4.7 | 66.7* | -14.2 | -48.7 | · | · | STEP conf=-8.9
CCCc1cc(=O)n2nc(N3CCC(C(=O)N4CCN(c5ccc(OC)cc5)CC4)CC3)sc2n1 | -2.0 | 4.0 | 1.4 | 3.6 | -1.4 | · | · | · | · | ·
CCc1ccc(NC(=O)CS(=O)CC(=O)Nc2ccc(N3CCOCC3)cc2)cc1 (stereo unspecified) | 79.2* | 44.8 | 72.0* | 25.0 | 62.6* | 87.7* | -13.6 | -10.2 | · | · | STEP conf=6.1
O=C(O)/C=C\c1cc2c(cc1[N+](=O)[O-])OCO2 | -5.2 | 3.5 | 1.6 | -11.7 | 5.1 | · | · | · | · | ·
Clc1ccc2c(SCC3CO3)c3ccccc3nc2c1 (stereo unspecified) | 101.3* | 28.8 | 61.7* | 30.7 | 20.5 | -1.0 | -4.9 | · | · | · | STEP conf=13.1
O=C(Nc1cccc([N+](=O)[O-])c1)c1cccc(C(=O)Nc2cccc([N+](=O)[O-])c2)c1 | 73.6* | 86.2* | 22.3 | 70.0* | 8.5 | 84.7* | -10.7 | 3.8 | 26.8 | 2.1
Cc1cc(C)n2nc(/C(C#N)=C/c3ccccn3)c(C#N)c2n1 | -1.4 | -2.7 | 7.2 | -13.0 | 1.0 | · | · | · | · | ·
Cc1cccc(C)c1NC(=O)CCCCCC1NC(=O)NC1C (stereo unspecified) | -4.9 | 2.7 | -0.9 | -2.1 | -1.9 | 3.0 | -5.2 | · | · | ·
O=C(Nc1cccc(-c2nc3ncccc3o2)c1)c1cc2ccccc2o1 | 2.6 | 1.3 | -3.2 | -1.6 | 1.8 | · | · | · | · | ·
Cc1ccc(SCC(=O)NC(=O)NC2CCCC2)c(C)c1 | 1.2 | 0.0 | 8.2 | 3.6 | -0.8 | · | · | · | · | ·
Cc1c(Cc2ccccc2)c(=O)oc2c(C)c(OCC(=O)NCC3CCC(C(=O)O)CC3)ccc12 (stereo unspecified) | 85.3* | -1.8 | 64.8* | 5.0 | 46.1 | 55.7* | -17.5 | -33.5 | · | · | STEP conf=29.0
Cc1csc(NC(=O)c2cccs2)n1 | -7.4 | 1.1 | 1.5 | -1.6 | -0.2 | · | · | · | · | ·
S=C(NCCN1CCOCC1)Nc1ccc(Cl)cc1Cl | -7.1 | 3.1 | 0.9 | 1.6 | -3.1 | · | · | · | · | ·
CC(=O)Nc1ccc(OCC(O)Cn2cncn2)cc1 (stereo unspecified) | 3.6 | 3.9 | -2.6 | 10.4 | -0.8 | · | · | · | · | ·
CSCC[C@H](NC(=O)N1CCn2c1nc1ccccc12)C(=O)NCc1ccc(C)cc1 | -4.3 | 0.6 | 0.7 | -1.8 | -0.5 | · | · | · | · | ·
Cn1c2ccccc2c(=O)c2c(=O)n(-c3ccc(F)cc3)c(-c3cccs3)nc21 | 101.3* | -1.9 | 43.7* | -20.8 | 47.4 | 53.8* | -12.6 | -3.9 | · | · | STEP conf=17.2
N=c1c2ccccc2nnn1-c1ccc(C(F)(F)F)cc1 | 73.4* | 23.9 | 94.0* | -6.0 | 68.2* | 62.3* | -10.6 | -5.5 | · | · | STEP conf=16.6
O=C(O)C(S)C(S)C(=O)O (stereo unspecified) | 95.8* | 86.2* | 50.0* | 22.9 | 39.8 | 64.8* | -15.1 | -2.1 | · | · | STEP conf=100.8*
C[C@H](CO)N1C[C@H](C)[C@@H](CN(C)S(C)(=O)=O)Oc2ccc(NS(=O)(=O)c3cn(C)cn3)cc2C1=O | 12.6 | 2.9 | 1.7 | 4.8 | -3.7 | · | · | · | · | ·
SMILES | Scp-1 inhibitor | DNMT1 inh | STEP block | SUMO1-SIM PPI | LMPTP inh | Scp1 confirm | Scp-1 MG ctr | Scp1 DSF | DNMT1 confirm | Beacon interf | others
O=C(CNS(=O)(=O)/C=C/c1ccccc1)OC1CCOC1=O (stereo unspecified) | -4.5 | -4.4 | 0.8 | 0.4 | 1.0 | · | · | · | · | ·
COc1ccc(NC(=O)CC(C)NCCCN2CCCC2=O)cc1 (stereo unspecified) | -10.0 | -2.2 | 2.5 | 1.2 | -2.0 | · | · | · | · | ·
CC(=O)c1c(C)[nH]c(C(=O)Nc2ccc(N3CCCCCC3)cc2)c1C | · | -9.7 | 3.9 | 11.2 | 1.1 | · | · | · | · | ·
COC(=O)c1c(NC(=O)COC(=O)c2ccc(NC(=O)CC#N)cc2)sc2c1CCCCC2 | 75.7* | 103.5* | 9.9 | 70.8* | 74.1* | 71.2* | -10.1 | 13.9* | 27.3 | -3.3 | Beacon interf DR=>99
Cc1ccc2nc3n(c(=O)c2c1)-c1ncccc1C(=O)NC3Cc1ccccc1 (stereo unspecified) | · | 1.3 | 2.0 | 0.6 | -0.7 | · | · | · | · | ·
c1ccc(OCCCCn2cnc3ccccc32)cc1 | 1.1 | 73.7* | 2.6 | -0.8 | 0.2 | · | · | · | 2.5 | 4.9
Cc1ccc(-c2nc(NC(=O)CSc3cc(C)c4ccccc4n3)ns2)cc1 | 106.0* | 89.9* | 69.9* | 24.9 | 66.4* | 83.6* | -9.0 | 0.8 | 3.2 | -4.1 | STEP conf=49.9*
O=C(CN1C(=O)CCC1=O)Nc1nc2c(F)cc(F)cc2s1 | -12.0 | 0.8 | -1.9 | -0.7 | -1.0 | · | · | · | · | ·
